T1: LdAI (Leishmania donovani, UniProt A0A3Q8IA09)
T1 sequence (A0A3Q8IA09 1-398): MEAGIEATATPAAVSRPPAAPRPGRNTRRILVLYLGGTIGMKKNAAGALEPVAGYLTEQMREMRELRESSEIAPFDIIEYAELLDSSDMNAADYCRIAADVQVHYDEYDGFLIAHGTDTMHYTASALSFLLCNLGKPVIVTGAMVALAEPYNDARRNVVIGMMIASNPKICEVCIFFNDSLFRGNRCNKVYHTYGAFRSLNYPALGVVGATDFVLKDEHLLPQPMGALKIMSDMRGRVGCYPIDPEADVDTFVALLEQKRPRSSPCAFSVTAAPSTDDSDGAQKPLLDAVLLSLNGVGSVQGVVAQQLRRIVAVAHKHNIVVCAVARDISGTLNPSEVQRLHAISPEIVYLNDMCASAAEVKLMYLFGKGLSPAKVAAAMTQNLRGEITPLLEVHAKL

B1: LdAI (Leishmania donovani) (protein)
chain: T1 sequence (A0A3Q8IA09 1-398)

How the values were obtained:
[1] = tested on: LdAI transfected amastigotes (WT-LdAI); test: MTT survival of LdAI transfected axenic amastigotes; format: cell-based, Leishmania donovani
[2] = tested on: LdAI transcript in promastigotes; test: Semi quantitative RT-PCR and real-time PCR of LdAI expression, promastigotes; format: cell-based, Leishmania donovani; conditions: 0.125 μg/ml AmB for 8 h vs untreated
[3] = tested on: LdAI transcript in axenic amastigotes; test: Real-time PCR of LdAI expression, axenic amastigotes; format: cell-based, Leishmania donovani; conditions: AmB treated vs untreated
[4] = tested on: pLP2-LdAI transfected promastigotes (WT-LdAI); test: MTT survival of LdAI over-expressing promastigotes; format: cell-based, Leishmania donovani
[5] = tested on: L. donovani wild type AG83 (WT) promastigotes; test: MTT survival of wild type promastigotes; format: cell-based; conditions: Leishmania donovani, 48 h
How it was run: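 AG83 promastigotes were kept in M199 (pH 5.5) with 10% FBS. Late-exponential cells, diluted to 2 × 10^6/ml, were exposed to varying concentrations of test compound prepared in FBS-free M199 for 48, 72 and 96 h. Viability was read by MTT at 570 nm as % survival (mean, standard error, three independent experiments). IC50 came from a log(inhibitor) vs normalised response fit.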

LdAI [6] = biological target: T1, LdAI; test: Fluorometric titration of ligands with LdAI; format: binding
How it was run: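 Fluorometric titrations at 298 K in 20 mM Tris, 150 mM NaCl, pH 8.0. Constant enzyme was titrated with increasing ligand (Asp, Glu or test compound), with a 300 s pre-scan delay. Excitation was 274 nm and emission was recorded 290–400 nm. Kd came from a single-site specific binding fit, Y = Bmax*X/(Kd + X).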

LdAI [7] = biological target: T1, LdAI; test: Isothermal titration calorimetry with LdAI; format: binding; conditions: for N (Drug/LdAI) / TΔS / ΔH / ΔG: ITC, direct titration; for N (Drug/LdAI) / TΔS / ΔH: 3 μM LdAI, 298 K; for ΔG: ΔG= ΔH−TΔS
How it was run: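 Direct ITC at 298 K in 20 mM Tris, 150 mM NaCl, pH 8.0. LdAI in the cell was titrated with test compound: one small injection, then 25 injections. Heats of dilution were normalised by buffer titrations. A single-site model with Levenberg–Marquardt nonlinear fitting gave Ka, ΔH and ΔS, and ΔG was calculated as ΔH − TΔS.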

LdAI [8] = biological target: T1, LdAI; test: Competitive inhibition assay, Gln hydrolysis kinetics; format: biochemical; conditions: Gln as substrate, LdAI alone, no inhibitor
[9] = substrate: NC(=O)CC[C@H](N)C(=O)O; test: as above; format: biochemical, Leishmania donovani; conditions: other: Gln as substrate, LdAI alone, no inhibitor; pH 8.0; 25.0 °C

Molecule | Kd (LdAI [6]) | Kd (LdAI [7]) | N (Drug/LdAI) (LdAI [7]) | TΔS (LdAI [7]) | ΔH (LdAI [7]) | ΔG (LdAI [7]) | also measured
C[C@@H]1[C@H](O)[C@@H](C)/C=C/C=C/C=C/C=C/C=C/C=C/C=C/[C@H](O[C@@H]2O[C@H](C)[C@@H](O)[C@H](N)[C@@H]2O)C[C@@H]2O[C@](O)(C[C@@H](O)C[C@@H](O)[C@H](O)CC[C@@H](O)C[C@@H](O)CC(=O)O[C@H]1C)C[C@H](O)[C@H]2C(=O)O [AmB, Amphotericin B] | – | – | – | – | – | – | IC50 ([1]; Leishmania donovani, 48 h): 1900 ± 600 nM; lower IC90 in wild-type than in LdAI over-expressing parasites ([1]; amastigote form): eight; increase in IC50, LdAI transfected vs non-transfected ([1]; amastigotes): eight; enhancement in LdAI transcription (semiquantitative PCR) [2]: 2.5 fold; increase in LdAI transcript expression (quantitative real time PCR) [2]: four; increase in LdAI transcript expression (quantitative real time PCR) [3]: five; IC50 ([4]; Leishmania donovani, 48 h): 2200 ± 300 nM; lower IC90 in wild-type than in LdAI over-expressing parasites ([4]; promastigote form): three; increase in IC50, LdAI transfected vs non-transfected ([4]; promastigotes): three; IC50 [5]: 600 ± 70 nM
N[C@@H](CC(=O)O)C(=O)O [Asp, L-aspartic acid] | 2400 ± 400 nM | 7700 nM | 4.0 ± 0.7 | 0.64 kcal/mol | -6.34 ± 0.3 kcal/mol | -6.98 kcal/mol | –
NC(=O)CC[C@H](N)C(=O)O [Gln, L-glutamine] | – | – | – | – | – | – | Vmax (LdAI [8]): 267.9 ± 7.6
N[C@@H](CCC(=O)O)C(=O)O [Glu, L-glutamic acid] | 11600 ± 1300 nM | 5000 nM | 2.14 ± 0.6 | -18.38 kcal/mol | -25.6 ± 1.1 kcal/mol | -7.22 kcal/mol | –
B1 | – | – | – | – | – | – | Km [9]: 9.5 ± 0.8 mM
